According to ChEMBL document CHEMBL3393011, “Magnolol Inhibits RANKL-induced osteoclast differentiation of raw 264.7 macrophages through heme oxygenase-1-dependent inhibition of NFATc1 expression” (J Nat Prod, 2015):
Activity calls are given as the source filed them.

Columns and labels:
[1] = system: RAW264.7; assay: Cytotoxicity against mouse RAW264.7 cells assessed as cell viability at 5 to 20 uM after 24 hrs by MTT assay; type: cell-based; details: raw264.7, 24 h
How it was run: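 Cells grown in DMEM with 10% heat-inactivated FBS. Exposure to compound or 0.1% DMSO vehicle for 24 h. MTT added 1 h at 37 °C, formazan dissolved in DMSO and read at 570 nm.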

[2] = system: RAW264.7; assay: Antiosteoclast activity in mouse RAW264.7 cells assessed as reduction of RANKL-induced osteoclasts differentiation by measuring TRAP positive multinucleated cells after 5 days; type: functional, cell-based
How it was run: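 Cells seeded 24 h, then 5 days in α-MEM with 10% FBS, RANKL 50 ng/mL and test compound. Cells fixed in 10% formalin 10 min and TRAP-stained. Multinucleated TRAP+ cells with three or more nuclei counted by light microscopy; mean ± SD, n = 5.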

[3] = system: RAW264.7; assay: Inhibition of RANKL-stimulated JNK phosphorylation in mouse RAW264.7 cells at 20 uM by Western blotting analysis; type: cell-based
How it was run: (§1)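 Compound added 2 h before RANKL, followed by 15 min further incubation. Total cell lysates blotted on 12% SDS-PAGE for total and phosphorylated MAPKs, with milk block, primary overnight at 4 °C, HRP secondary, chemiluminescence and densitometry. At least three independent experiments.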

[4] = system: RAW264.7; assay: Inhibition of RANKL-stimulated ERK phosphorylation in mouse RAW264.7 cells at 20 uM by Western blotting analysis; type: cell-based; how it was run: as §1
[5] = biological target: MAP kinase p38 (Mus musculus) (UniProt P47811+O08911+Q9WUI1+Q9Z1B7); assay: Inhibition of RANKL-stimulated p38 MAPK phosphorylation in mouse RAW264.7 cells at 20 uM by Western blotting analysis; type: cell-based; how it was run: as §1
[6] = system: RAW264.7; assay: Induction of nuclear accumulation of Nrf2 in RANKL-induced mouse RAW264.7 cells up to 20 uM after 3 hrs by Western blot analysis; type: functional, cell-based
How it was run: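 Nuclear protein extracted with hypotonic then hypertonic (420 mM NaCl) buffers after 3 h RANKL 50 ng/mL with compound. Samples run on 12% SDS-PAGE and immunoblotted; at least three independent experiments.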

[7] = system: RAW264.7; assay: Antiosteoclast activity in mouse RAW264.7 cells assessed as reduction of RANKL-induced osteoclasts differentiation by measuring TRAP positive multinucleated cells after 5 days in presence of tin protoporphyrin 9 (SnPP); type: functional, cell-based
How it was run: (§2)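 RANKL 50 ng/mL for 5 days in α-MEM with 10% FBS after 24 h seeding; SnPP 10 μM with test compound. TRAP+ multinucleated cells (≥3 nuclei) counted after formalin fixation and staining. TRAP activity: fixed cells in 50 mM citrate pH 4.6, 10 mM tartrate, 5 mM pNPP for 1 h, stopped with 0.1 N NaOH, A410, as % of RANKL-alone.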

[8] = system: RAW264.7; assay: Antiosteoclast activity in mouse RAW264.7 cells assessed as reduction of RANKL-induced osteoclasts differentiation by measuring TRAP activity after 5 days in presence of tin protoporphyrin 9 (SnPP); type: functional, cell-based; how it was run: as §2
[9] = system: RAW264.7; assay: Inhibition of NFATc1 expression in RANKL-induced mouse RAW264.7 cells at 20 uM after 24 hrs by immunofluorescence staining; type: functional, cell-based
How it was run: (§3)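 Compound 20 μM, alone or with SnPP 10 μM, plus RANKL 50 ng/mL for 24 h. Nuclear NFATc1 by western blot of nuclear extracts, and by immunofluorescence: methanol-fixed cells, 4% BSA block, anti-NFATc1 1:100 overnight at 4 °C, FITC secondary, DAPI counterstain. n = 5.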

[10] = system: RAW264.7; assay: Inhibition of NFATc1 expression in RANKL-induced mouse RAW264.7 cells at 20 uM after 24 hrs by immunofluorescence staining in presence of tin protoporphyrin 9 (SnPP); type: functional, cell-based; how it was run: as §3
[11] = system: RAW264.7; assay: Inhibition of MMP9 activity in RANKL-induced mouse RAW264.7 cells at 20 uM after 5 days by gelatin zymography
[12] = system: RAW264.7; assay: Induction of HO-1 protein expression in RANKL-induced mouse RAW264.7 cells up to 20 uM after 48 hrs by Western blot analysis
[13] = system: RAW264.7; assay: Inhibition of RANKL-induced H2O2 production in mouse RAW264.7 cells pretreated for 2 hrs before RANKL stimulation for 10 mins
[14] = system: RAW264.7; assay: Inhibition of RANKL-induced superoxide anion production in mouse RAW264.7 cells pretreated for 2 hrs before RANKL stimulation for 10 mins
[15] = system: RAW264.7; assay: Inhibition of MMP9 activity in RANKL-induced mouse RAW264.7 cells at 20 uM after 5 days by gelatin zymography in presence of tin protoporphyrin 9 (SnPP)

C=CCc1ccc(O)c(-c2cc(CC=C)ccc2O)c1 [MAGNOLOL]
inactive: Activity [7] | Activity [8] | inhibition [10] | inhibition [15]
Non-toxic: Activity [1]
active: Activity [2] Dose-dependent effect | inhibition [3] | inhibition [4] | inhibition [5] | Activity [6] | inhibition [9] | inhibition [11] | Activity [12] | inhibition [13] Dose-dependent effect | inhibition [14] Dose-dependent effect
